RAM network inh: blocks the yeast RAM network; 190,000 compounds, 1.8% hits; AID 868; inhibition, % at 50 µM; S. cerevisiae dse1pr::URA3 reporter, 5-FOA growth OD615, 2 d; analog-sensitive cbk1-as2 kinase mutant strain;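 active means inhibition above a set limit, 3 SD over mean compound inhibition, cut at about 8.4% in these data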;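 further: inhibition rescues growth on 5-FOA so higher OD means more RAM inhibition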
ABCB1 inh: human ABCB1 inhibition, ABCG2 as counter-screen; CCRF-Adr cells, JC-1 efflux, flow cytometry; 190,000 compounds, 0.067% hits; inhibition, % at 6.6 µM; P08183; in the data active means inhibition above about 40%;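 further: higher value means more JC-1 retained so stronger ABCB1 efflux block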
ABCG2 inh: blocks JC-1 efflux by human ABCG2 transporter. Q9UNQ0. 190,000 compounds, 0.1% hits. IgMXP3 cells, flow cytometry. AID 1325. inhibition, % at 6.6 µM;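 active means inhibition above 80%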
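Assay system – ABCG2 IgMXP3 and barcoded ABCB1 CCRF-Adr cell mix · Input – 3 million cells/mL in well · Reagent – JC-1 fluorescent substrate · Compound – single test compound dose, 6.6 µM final · Timing – 10 min exposure at 25 °C with rotation, no wash · Detection – flow cytometry of retained JC-1 fluorescence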
Arbovirus inh: blocks arbovirus infection | 200,000 compounds, 0.37% hits | inhibition, % at 10 µM | arbovirus infection cell-based antiviral screen; in the data active means inhibition above about 30%
Each line names hits and unclear results; the compound was inactive in the other large screens. Rows were chosen to be rich in hits. Some 2.3% of all compounds tested hit in one or more screens of this group.

Cc1ccc(NCC(O)C(O)C(O)CO)cc1C (stereo not drawn)	none
CCCCn1nc(C(=O)Nc2nc3c(s2)CCCC3)c2ccccc2c1=O	none
CCCCOc1ccc(NC(=S)Nc2cc(C)nc(SCCCC)n2)cc1	RAM network inh 9.6
COc1ccc(C(=O)CNc2ccccc2C#N)cc1	none
CCN(CC)S(=O)(=O)c1ccc(OC)c(NC(=O)Cc2cccs2)c1	none
COc1ccc(NC(=O)COC(=O)C(CC(C)C)N2C(=O)C3CC=CCC3C2=O)cc1Cl (stereo not drawn)	none
O=[N+]([O-])c1cccc(-c2nc(NCc3ccccc3)c3ccccc3n2)c1	RAM network inh 8.7
Cc1cccnc1NC(=S)Nc1ccc(Br)cc1Cl	RAM network inh 8.5
C=CCc1ccccc1OCCSc1nc2ccc([N+](=O)[O-])cc2s1	RAM network inh 11
Cc1ccc(C)c(-n2c3nc(=O)[nH]c(=O)c-3cc3cc([N+](=O)[O-])ccc32)c1	none
COc1cccc(NC(=O)NC2CCCc3ccccc32)c1 (stereo not drawn)	RAM network inh 8.8
COc1cccc(-c2cc(C(F)(F)F)nc(NCc3ccco3)n2)c1	RAM network inh 8.9
CSc1nsc(SCC(=O)NC2CCCCC2)n1	none
C=CCn1c(SCC(=O)c2ccccc2)nnc1-c1cc2ccccc2o1	none
C=CCn1c(SCC(=O)c2ccc(OC)cc2)nnc1-c1cc2cccc(OC)c2o1	RAM network inh 11
CCOC(=O)CSc1nc2ccccc2c(=O)n1C	none
Cn1c(Sc2ccc(Cl)cc2)c(C=O)c2ccccc21	RAM network inh 9.8
O=c1oc(-c2cccs2)nc2scc(-c3cccs3)c12	Arbovirus inh 71.0
Cc1cccc(C)c1N/C=C/c1onc(C)c1[N+](=O)[O-]	none
CC(Oc1ccc(Cl)cc1Cl)c1nc(-c2ccc(NC(=O)c3ccccn3)cc2)no1 (stereo not drawn)	RAM network inh 11.0
N#Cc1c(SCc2ccccc2)sc(C(=O)c2ccccc2)c1N	none
Cc1noc(NS(=O)(=O)c2ccc(N/C=C/C(=O)c3ccc(F)cc3)cc2)c1C	RAM network inh 10.8
COCCNC(=O)c1ccc(C2SCC(=O)N2Cc2ccco2)cc1 (stereo not drawn)	none
COCCCNCC1C(Oc2ccc(Cl)cc2)C(=O)N1c1ccccc1C (stereo not drawn)	Arbovirus inh 49.0
COc1ccc(CN2C(=O)N(c3ccc(OC)cc3)C(=O)C2CC(=O)Nc2ccccc2)cc1 (stereo not drawn)	RAM network inh 9.5
COc1ccc(C(=O)NC2CCN(C(=S)Nc3cccc(C)c3C)CC2)cc1	RAM network inh 8.6
CC1=CC(C)C(C(=O)O)C(C(=O)N2CCN(C)CC2)C1 (stereo not drawn)	none
Cc1cc2nc(-c3ccc(SCC(=O)Nc4ccc(S(=O)(=O)NC5CC5)cc4)nc3)[nH]c2cc1C	RAM network inh 9.3
CCOC(=O)c1cnc(SC2CC(=O)N(c3cccc(OC)c3)C2=O)nc1N (stereo not drawn)	RAM network inh 10.1
Cc1ccc(C)c(N2CCN(C(=O)C3CCN(S(=O)(=O)c4cccc5nsnc45)CC3)CC2)c1	none
C/C(N)=C(/C#N)C(=O)CSc1nc2scc(-c3ccccc3)c2c(=O)n1C	RAM network inh 9.6
CC(C)CCNC(=O)C(c1ccco1)N(Cc1ccccc1)C(=O)c1snc(C(N)=O)c1N (stereo not drawn)	none
O=C(Cn1cnc2c(nnn2-c2ccc(F)cc2)c1=O)N1CCCc2ccccc21	none
CC(C)C[C@H](NC(=O)c1nc[nH]c1C(=O)NC(c1ccccc1)c1ccccc1)C(=O)OC(C)(C)C	none
Cc1ccc(C2C=C(c3ccc4c(c3)OCO4)Nc3ncnn32)cc1 (stereo not drawn)	Arbovirus inh 84.5
Cc1cc(NC(=O)CSc2ccc(-c3nc4cc(C)c(C)cc4[nH]3)cn2)no1	RAM network inh 10
CCCCn1c(N)c(S(=O)(=O)c2ccc(C)cc2)c2nc3ccccc3nc21	RAM network inh 9.5
O=C1c2ccccc2C(=O)N1CSc1nnnn1-c1ccccc1	none
COc1ccccc1C(=O)NCc1ccc(-c2nc3ccccc3s2)cc1	RAM network inh 9.1
CN1CCN(c2nc(-c3ccco3)cc(C(F)(F)F)n2)CC1	none
NS(=O)(=O)c1ccc(CCNC(=O)c2ccc(S(=O)(=O)N3CCCCC3)cc2)cc1	none
Cc1nc(SCc2ccc([N+](=O)[O-])cc2)nc2ccccc12	RAM network inh 9.5
COc1nccnc1NS(=O)(=O)c1ccc(N=Cc2c(C)[nH]n(-c3ccc(C)c(C)c3)c2=O)cc1	none
CCCCN(C)S(=O)(=O)c1cc(Br)cc2c1N(C(=O)C1CC1)CC2	RAM network inh 9.2

Compound activity: PubChem BioAssay, several laboratories
